Values after ≈ are worked out from the molar mass of the structure shown. Active and inactive are the calls of the source. No cut-off for these calls is given here.
How the values were obtained:
[1] = Inhibition of Mycobacterium smegmatis TMC 607 ATP synthase incubated for 10 mins prior to NADH addition measured after 1 hr by luminescence assay; design: species or system Mycolicibacterium smegmatis; conditions: read-out: IC50
[2] = tested on: Mycobacterium tuberculosis; assay: Antimycobacterial activity against Mycobacterium tuberculosis H37Rv after 4 weeks by agar dilution assay; assay type: functional
Procedure, shortened: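 Agar dilution method. DMSO stocks (5 mg/mL) were serially diluted in DMSO, and 0.1 mL of each was mixed into 1.9 mL Middlebrook 7H10 agar with OADC and set as slants. Each tube received about 10^5 bacilli from a 3-week Lowenstein–Jensen culture suspended in saline with 0.05% Tween-80. Tubes were incubated at 37 °C for 4 weeks. MIC was the lowest concentration with no visible growth.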

[3] = Cytotoxicity against African green monkey Vero cells after 72 hrs yb resazurin assay; assay type: cell-based; conditions: chlorocebus sabaeus
Procedure, shortened: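 Vero cells were seeded overnight in RPMI with 10% heat-inactivated FBS at 37 °C, 5% CO2. Cells were exposed in triplicate to concentrations from 100 to 1.56 µg/mL for 72 h. Resazurin (0.1%) was then added for 4–5 h, and fluorescence was read at ex 530/em 590 nm. CC50 was derived from the fluorescence plot.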

[4] = Selectivity index, ratio of CC50 for African green monkey Vero cells to MIC100 for Mycobacterium tuberculosis H37Rv; assay type: toxicity, cell-based; conditions: read-out: Selectivity Index
Procedure, shortened: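 Selectivity index is CC50 from the Vero resazurin assay divided by the agar-dilution MIC against H37Rv.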

[5] = tested on: Mycobacterium tuberculosis H37Rv; assay: Inhibition of Mycobacterium tuberculosis H37Rv ATP synthase assessed as reduction in total ATP content at 50 ug/ml after 18 hrs by bead-vortexing settling method
Procedure, shortened: (§1)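 H37Rv was declumped by bead-vortexing and settling, adjusted to McFarland 1, then diluted 100-fold. Portions of 1 mL in tubes with 0.5 mm glass beads were exposed to compound for 18 h at 37 °C. Samples were heated 8–10 min, chilled on ice, and bead-beater lysed. Cleared lysate ATP was measured by luciferase assay.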

[6] = tested on: Mycobacterium tuberculosis H37Rv; assay: Inhibition of Mycobacterium tuberculosis H37Rv ATP synthase assessed as reduction in total ATP content at 12.5 ug/ml after 18 hrs by bead-vortexing settling method; procedure, shortened: as §1
[7] = Inhibition of Swiss mouse liver ATP synthase after 1 hr
Procedure, shortened: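 Liver mitochondria came from an overnight-fasted adult Swiss mouse, isolated by differential centrifugation in sucrose/Tris-MOPS/EGTA buffer pH 7.4 and assayed the same day. Mitochondria (100 µg) were stirred at room temperature with 100 µM compound in Tris/HCl, sucrose, 5 mM MgCl2 and 100 µM diadenosine pentaphosphate, pH 7.4. The reaction was started with 1 mM ADP, 20 mM Pi and 50 mM succinate, stopped after 1 h with EDTA-TCA, and ATP was read by luciferase.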

[8] = Selectivity ratio of IC50 for Mycobacterium smegmatis TMC 607 ATP synthase to IC50 for Swiss mouse liver ATP synthase
[9] = tested on: Mycobacterium tuberculosis; assay: Bactericidal activity against non-replicating Mycobacterium tuberculosis H37Rv Wayne model under hypoxic/oxygen depleted conditions assessed as log reduction after 4 days by serial dilution assay; assay type: functional
Procedure, shortened: (§2)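 Wayne hypoxia model. A mid-log 7H9 culture was diluted to about 10^5 cfu/mL, and 10 mL was sealed in 20 mL headspace vials. Vials were stirred slowly at 37 °C for 20–22 days, until methylene blue indicator (1.5 µg/mL) decolorized. Drug was then injected through the septum, and vials were incubated 4 more days at 37 °C. Tests were run in duplicate, with CFU counted on 7H10 agar plates.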

[10] = tested on: Mycobacterium tuberculosis; assay: Bactericidal activity against non-replicating Mycobacterium tuberculosis H37Rv Wayne model under hypoxic/oxygen depleted conditions assessed as log reduction at 100 ug/ml after 4 days by serial dilution assay; assay type: functional; procedure, shortened: as §2
[11] = tested on: Mycobacterium tuberculosis; assay: Bactericidal activity against non-replicating Mycobacterium tuberculosis H37Rv Wayne model under hypoxic/oxygen depleted conditions assessed as log reduction at 10 ug/ml after 4 days by serial dilution assay; assay type: functional; procedure, shortened: as §2
Escherichia coli = assay: Antibacterial activity against Escherichia coli ATCC 9637 at 50 ug/ml; assay type: functional, organism-based
Staphylococcus aureus = assay: Antibacterial activity against Staphylococcus aureus ATCC 25923 at 50 ug/ml; assay type: functional, organism-based
Klebsiella pneumoniae = assay: Antibacterial activity against Klebsiella pneumoniae ATCC 27736 at 50 ug/ml; assay type: functional, organism-based
Pseudomonas aeruginosa = assay: Antibacterial activity against Pseudomonas aeruginosa ATCC BAA-427 at 50 ug/ml; assay type: functional, organism-based
Candida albicans = assay: Antifungal activity against Candida albicans at 50 ug/ml; assay type: functional, organism-based
Cryptococcus neoformans = assay: Antifungal activity against Cryptococcus neoformans at 50 ug/ml; assay type: functional, organism-based
Sporothrix schenckii = assay: Antifungal activity against Sporothrix schenckii at 50 ug/ml; assay type: functional, organism-based
[12] = tested on: Trichophyton mentagrophytes; assay: Antifungal activity against Trichophyton mentagrophytes at 50 ug/ml; assay type: functional, organism-based
Aspergillus fumigatus = assay: Antifungal activity against Aspergillus fumigatus at 50 ug/ml; assay type: functional, organism-based
Candida parapsilosis = assay: Antifungal activity against Candida parapsilosis ATCC 22019 at 50 ug/ml; assay type: functional, organism-based
[13] = Cmax in Sprague-Dawley rat at 10 mg/kg, po; assay type: ADME, organism-based; design: dose 10 mg/kg, route oral; conditions: in vivo
Procedure, shortened: (§3)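 Male Sprague–Dawley rats (250 ± 25 g) each received a single oral dose of 10 mg/kg or an intravenous dose of 1 mg/kg. Plasma concentration–time profiles were obtained with three rats per time point. Parameters were calculated with a two-compartmental model, and values are averages of three rats. Cmax is given as mean ± SEM.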

[14] = Tmax in Sprague-Dawley rat at 10 mg/kg, po; assay type: ADME, organism-based; design: dose 10 mg/kg, route oral; conditions: in vivo; procedure, shortened: as §3
Rattus norvegicus [15] = assay: AUC in Sprague-Dawley rat at 10 mg/kg, po; assay type: ADME, organism-based, Plasma; design: dose 10 mg/kg, route oral; conditions: in vivo; procedure, shortened: as §3
[16] = Elimination half life in Sprague-Dawley rat at 10 mg/kg, po; assay type: ADME, organism-based; design: dose 10 mg/kg, route oral; conditions: in vivo, read-out: beta t1/2 (converted); procedure, shortened: as §3
Rattus norvegicus [17] = assay: Volume of distribution at steady state in Sprague-Dawley rat at 10 mg/kg, po; assay type: ADME, organism-based; design: dose 10 mg/kg, route oral; conditions: in vivo; procedure, shortened: as §3
Rattus norvegicus [18] = assay: Clearance in Sprague-Dawley rat at 10 mg/kg, po; assay type: ADME, organism-based; design: dose 10 mg/kg, route oral; conditions: in vivo; procedure, shortened: as §3
[19] = Oral bioavailability in Sprague-Dawley rat at 10 mg/kg; assay type: ADME, organism-based; conditions: in vivo; procedure, shortened: as §3
[20] = Cmax in Sprague-Dawley rat at 1 mg/kg, iv; assay type: ADME, organism-based; design: dose 1 mg/kg, route intravenous; conditions: in vivo; procedure, shortened: as §3
[21] = Tmax in Sprague-Dawley rat at 1 mg/kg, iv; assay type: ADME, organism-based; design: dose 1 mg/kg, route intravenous; conditions: in vivo; procedure, shortened: as §3
[22] = AUC in Sprague-Dawley rat at 1 mg/kg, iv; assay type: ADME, organism-based; design: dose 1 mg/kg, route intravenous; conditions: plasma; procedure, shortened: as §3
[23] = Elimination half life in Sprague-Dawley rat at 1 mg/kg, iv; assay type: ADME, organism-based; design: dose 1 mg/kg, route intravenous; conditions: in vivo, read-out: beta t1/2 (converted); procedure, shortened: as §3
[24] = Volume of distribution at steady state in Sprague-Dawley rat at 1 mg/kg, iv; assay type: ADME, organism-based; design: dose 1 mg/kg, route intravenous; conditions: in vivo, read-out: Vdss; procedure, shortened: as §3
[25] = Clearance in Sprague-Dawley rat at 1 mg/kg, iv; assay type: ADME, organism-based; design: dose 1 mg/kg, route intravenous; conditions: in vivo; procedure, shortened: as §3
[26] = Mean residence time in Sprague-Dawley rat at 10 mg/kg, po; assay type: ADME, organism-based; design: dose 10 mg/kg, route oral; conditions: in vivo; procedure, shortened: as §3
[27] = tested on: Mycobacterium tuberculosis; assay: Antimycobacterial activity against Mycobacterium tuberculosis H37Rv infected in mouse chronic TB model assessed as survival rate at 173 umol/kg administered via esophageal cannula 6 times a week for 4 weeks relative to untreated control; assay type: functional
Procedure, shortened: (§4)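 Male Balb/C mice (8–10 weeks, 18–20 g), ten per group, were infected intravenously with 5 × 10^6 CFU H37Rv in 0.2 mL. Dosing by gavage began on day 1, six times weekly for 4 weeks, with the last dose on day 28. Survival was followed to day 30. Survivors were sacrificed on day 30, and lung and spleen homogenates were plated on 7H10/OADC at 37 °C for 4–6 weeks. Results were compared with an untreated infected group.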

[28] = tested on: Mycobacterium tuberculosis; assay: Antimycobacterial activity against Mycobacterium tuberculosis H37Rv infected in mouse chronic TB model assessed as survival rate at 87 umol/kg administered via esophageal cannula 6 times a week for 4 weeks relative to untreated control; assay type: functional; procedure, shortened: as §4
[29] = tested on: Mycobacterium tuberculosis; assay: Antimycobacterial activity against Mycobacterium tuberculosis H37Rv infected in mouse chronic TB model assessed as log reduction in lungs at 173 umol/kg administered via esophageal cannula 6 times a week for 4 weeks relative to untreated control; assay type: functional
[30] = tested on: Mycobacterium tuberculosis; assay: Antimycobacterial activity against Mycobacterium tuberculosis H37Rv infected in mouse chronic TB model assessed as log reduction in lungs at 87 umol/kg administered via esophageal cannula 6 times a week for 4 weeks relative to untreated control; assay type: functional
[31] = tested on: Mycobacterium tuberculosis; assay: Antimycobacterial activity against Mycobacterium tuberculosis H37Rv infected in mouse chronic TB model assessed as log reduction in spleen at 173 umol/kg administered via esophageal cannula 6 times a week for 4 weeks relative to untreated control; assay type: functional
[32] = tested on: Mycobacterium tuberculosis; assay: Antimycobacterial activity against Mycobacterium tuberculosis H37Rv infected in mouse chronic TB model assessed as log reduction in spleen at 87 umol/kg administered via esophageal cannula 6 times a week for 4 weeks relative to untreated control; assay type: functional

## CCN(CC)Cc1cc(N(c2cc(C)nc3cc(Cl)ccc23)S(=O)(=O)c2cccc(Cl)c2Cl)ccc1O
[1]
  IC50: 510 nM
[2]
  MIC100: 3.12 µg/mL (≈ 5.39 µM)
[3]
  CC50 at 72 h: > 300 µg/mL
[4]
  selectivity ratio: > 96
[5]
  inhibition: 31%
[6]
  inhibition: 60%
[7]
  IC50: > 100000 nM
[8]
  Ratio IC50: > 155
[9]
  MIC100: 3.12 µg/mL (≈ 5.39 µM)
[10]
  log10CFU/ml: 2.34
[11]
  log10CFU/ml: 1.14
Escherichia coli
  Activity: inactive
Staphylococcus aureus
  Activity: inactive
Klebsiella pneumoniae
  Activity: inactive
Pseudomonas aeruginosa
  Activity: inactive
Candida albicans
  Activity: inactive
Cryptococcus neoformans
  Activity: inactive
Sporothrix schenckii
  Activity: inactive
[12]
  Activity: inactive
Aspergillus fumigatus
  Activity: inactive
Candida parapsilosis
  Activity: inactive
[13]
  Cmax: 616 ng/mL
[14]
  Tmax: 0.5 h
Rattus norvegicus [15]
  AUC: 2813 ng·h/mL
[16]
  half-life: 4.2 h
Rattus norvegicus [17]
  Vdss: 0.41 L/kg
Rattus norvegicus [18]
  CL: 1 mL/min/kg
[19]
  bioavailability: 1.72%
[20]
  Cmax: 2420 ng/mL
[21]
  Tmax: 5 min
[22]
  AUC: 16400 ng·h/mL
[23]
  half-life: 8.84 h
[24]
  Vd: 0.84 L/kg
[25]
  clearance: 1.17 mL/min/kg
[26]
  MRT: 6.69 h
[27]
  Survival: 60%
[28]
  Survival: 40%
[29]
  log10cfu: 2.12
[30]
  log10cfu: 1
[31]
  log10cfu: 2.12
[32]
  log10cfu: 1
